≈ marks a conversion by molar mass, not a printed value.
Key:
Staphylococcus aureus [1] = assay: Minimal inhibitory concentration of compound against Staphylococcus aureus Tour; format: functional
How it was run: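 Broth MIC by 2-fold serial dilution in microtiter format, in Iso-sensitest broth, with a final inoculum of about 10⁴ cfu/mL. Plates were incubated 18–24 h at 37 °C. MIC was taken as the lowest concentration with no visible growth.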

Staphylococcus aureus [2] = assay: Minimal inhibitory concentration of compound against Staphylococcus aureus Tour in an inoculum of 10e6 cfu/mL; format: functional
How it was run: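 Twofold microtiter broth dilution in Iso-sensitest broth, with the inoculum raised to 10⁶ cfu/mL. After 18–24 h at 37 °C, MIC was read as the lowest concentration giving no visible growth.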

Streptococcus pneumoniae = assay: Minimal inhibitory concentration of compound against Streptococcus pneumoniae UC41; format: functional
How it was run: (§1)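 Streptococci were tested by 2-fold broth microdilution in Todd-Hewitt broth, with a final inoculum of about 10⁴ cfu/mL. After 18–24 h at 37 °C, MIC was read as the lowest concentration with no visible growth.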

Streptococcus pyogenes = assay: Minimal inhibitory concentration of compound against Streptococcus pyogenes C203; format: functional; how it was run: as §1
Enterococcus faecalis = assay: Minimal inhibitory concentration of compound against Streptococcus faecalis AACC7080; format: functional
How it was run: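 For S. faecalis, 2-fold dilution MIC in a microtiter system using Iso-sensitest broth and a final inoculum of about 10⁴ cfu/mL. Incubation was 18–24 h at 37 °C. The endpoint was the lowest concentration without visible growth.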

[3] = test system: Staphylococcus epidermidis; assay: Minimal inhibitory concentration of compound against […] ATCC 12228; format: functional
Staphylococcus aureus [4] = assay: Minimal inhibitory concentration of compound against Staphylococcus aureus Tour determined in iso-sensitest broth supplemented with 30% bovine serum and an inoculum of 10e4 cfu/mL
[5] = Association constant for compound at 31 degree C was determined; format: ADME
How it was run: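 UV difference spectroscopy at 31 °C. Antibiotic at 25 μM in 10% methanol/0.02 M sodium citrate buffer, pH 5, sat in sample and reference cells (4-cm path). Ac-D-Ala-D-Ala was added from a 4 mM stock to the sample cell, with buffer added to the reference. The absorbance change was read at 282–285 nm. K_A came from Scatchard plots, with antibiotic concentration set by UV at 279 nm.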

Row | SMILES | MIC (Staphylococcus aureus [1]) [µg/mL] | MIC (Staphylococcus aureus [2]) [µg/mL] | MIC (Streptococcus pneumoniae) [µg/mL] | MIC (Streptococcus pyogenes) [µg/mL] | MIC (Enterococcus faecalis) [µg/mL] | MIC [3] [µg/mL] | MIC (Staphylococcus aureus [4]) [µg/mL] | KA [5] [M⁻¹]
1 | CN(C)CCCNC(=O)[C@H]1NC(=O)[C@H]2NC(=O)[C@H](NC(=O)[C@@H]3NC(=O)[C@H]4NC(=O)[C@@H](Cc5ccc(c(Cl)c5)Oc5cc3cc(c5O)Oc3ccc(cc3Cl)[C@H]2O)NC(=O)[C@H](N)c2ccc(O)c(c2)Oc2cc(O)cc4c2)c2ccc(O)c(c2)-c2c(O)cc(O)cc21 | 0.06 (≈ 0.0468 µM) | 0.12 (≈ 0.0935 µM) | 0.06 (≈ 0.0468 µM) | 0.06 (≈ 0.0468 µM) | 0.12 (≈ 0.0935 µM) | 0.016 (≈ 0.0125 µM) | 0.25 (≈ 0.195 µM) | 
2 | CC(=O)N[C@@H]1[C@H](O[C@@H]2c3ccc(c(Cl)c3)Oc3cc4cc(c3O)Oc3ccc(cc3Cl)C[C@H]3NC(=O)[C@H](N)c5ccc(O)c(c5)Oc5cc(O)cc(c5)[C@H](NC3=O)C(=O)N[C@H]4C(=O)N[C@H]3C(=O)N[C@@H]2C(=O)N[C@H](C(=O)O)c2cc(O)cc(O)c2-c2cc3ccc2O)O[C@@H](CO)[C@@H](O)[C@@H]1O | 0.5 (≈ 0.357 µM) | 0.25 (≈ 0.178 µM) | 1 (≈ 0.713 µM) | 0.5 (≈ 0.357 µM) | 1 (≈ 0.713 µM) | 0.12 (≈ 0.0856 µM) | 0.5 (≈ 0.357 µM) | 
3 | N[C@H]1C(=O)N[C@@H]2Cc3ccc(c(Cl)c3)Oc3cc4cc(c3O)Oc3ccc(cc3Cl)[C@@H](O)[C@@H]3NC(=O)[C@H](NC(=O)[C@@H]4NC(=O)[C@@H](NC2=O)c2cc(O)cc(c2)Oc2cc1ccc2O)c1ccc(O)c(c1)-c1c(O)cc(O)cc1[C@@H](C(=O)NC1CN2CCC1CC2)NC3=O (stereo partly specified) | 0.12 (≈ 0.0918 µM) | 0.12 (≈ 0.0918 µM) | 0.06 (≈ 0.0459 µM) | 0.06 (≈ 0.0459 µM) | 0.12 (≈ 0.0918 µM) | 0.06 (≈ 0.0459 µM) | 0.5 (≈ 0.383 µM) | 
4 | CC(=O)N[C@@H]1[C@H](O[C@@H]2c3ccc(c(Cl)c3)Oc3cc4cc(c3O)Oc3ccc(cc3Cl)C[C@H]3NC(=O)[C@H](N)c5ccc(O)c(c5)Oc5cc(O)cc(c5)[C@H](NC3=O)C(=O)N[C@H]4C(=O)N[C@H]3C(=O)N[C@@H]2C(=O)N[C@H](C(=O)O)c2cc(O)cc(O[C@H]4O[C@H](CO)[C@@H](O)[C@@H](O)[C@@H]4O)c2-c2cc3ccc2O)O[C@@H](CO)[C@@H](O)[C@@H]1O | 0.25 (≈ 0.16 µM) | 0.5 (≈ 0.32 µM) | 0.5 (≈ 0.32 µM) | 0.5 (≈ 0.32 µM) | 2 (≈ 1.28 µM) | 0.25 (≈ 0.16 µM) | 0.5 (≈ 0.32 µM) | 
5 | CCCCCCCCCC(=O)N[C@@H]1[C@H](Oc2c3cc4cc2Oc2ccc(cc2Cl)[C@@H](O[C@@H]2O[C@@H](CO)[C@@H](O)[C@H](O)[C@@H]2NC(C)=O)[C@@H]2NC(=O)[C@H](NC(=O)[C@@H]4NC(=O)[C@H]4NC(=O)[C@@H](Cc5ccc(c(Cl)c5)O3)NC(=O)[C@H](N)c3ccc(O)c(c3)Oc3cc(O)cc4c3)c3ccc(O)c(c3)-c3c(O[C@H]4O[C@H](CO)[C@@H](O)[C@@H](O)[C@@H]4O)cc(O)cc3[C@@H](C(=O)O)NC2=O)O[C@@H](CO)[C@@H](O)[C@@H]1O | 0.12 (≈ 0.0638 µM) | 0.5 (≈ 0.266 µM) | 0.06 (≈ 0.0319 µM) | 0.06 (≈ 0.0319 µM) | 0.12 (≈ 0.0638 µM) | 0.25 (≈ 0.133 µM) | 0.5 (≈ 0.266 µM) | 1100000
6 | O=C1Cc2ccc(O)c(c2)Oc2cc(O)cc(c2)[C@@H]2NC(=O)[C@@H](Cc3ccc(c(Cl)c3)Oc3cc4cc(c3O)Oc3ccc(cc3Cl)[C@@H](O)[C@@H]3NC(=O)[C@H](NC(=O)[C@@H]4NC2=O)c2ccc(O)c(c2)-c2c(O)cc(O)cc2[C@@H](C(=O)O)NC3=O)N1 | 0.12 (≈ 0.101 µM) | 0.25 (≈ 0.211 µM) | 0.06 (≈ 0.0507 µM) | 0.06 (≈ 0.0507 µM) | 0.12 (≈ 0.101 µM) | 0.25 (≈ 0.211 µM) | 1 (≈ 0.845 µM) | 11000
7 | CCCCCCCCCC(=O)N[C@@H]1[C@H](Oc2c3cc4cc2Oc2ccc(cc2Cl)[C@@H](O[C@@H]2O[C@@H](CO)[C@@H](O)[C@H](O)[C@@H]2NC(C)=O)[C@@H]2NC(=O)[C@H](NC(=O)[C@@H]4NC(=O)[C@H]4NC(=O)[C@@H](Cc5ccc(c(Cl)c5)O3)NC(=O)[C@H](N)c3ccc(O)c(c3)Oc3cc(O)cc4c3)c3ccc(O)c(c3)-c3c(O[C@H]4O[C@H](CO)[C@@H](O)[C@@H](O)[C@@H]4O)cc(O)cc3[C@@H](C(=O)N(C)C)NC2=O)O[C@@H](CO)[C@@H](O)[C@@H]1O | 0.12 (≈ 0.0629 µM) | 0.12 (≈ 0.0629 µM) | 0.06 (≈ 0.0315 µM) | 0.06 (≈ 0.0315 µM) | 0.12 (≈ 0.0629 µM) | 0.06 (≈ 0.0315 µM) | 0.5 (≈ 0.262 µM) | 

Reference: ChEMBL document CHEMBL1124384, “Deaminoteicoplanin and its derivatives. Synthesis, antibacterial activity, and binding strength to Ac-D-Ala-D-Ala” (J Med Chem, 1989)
